Results published in ChEMBL document CHEMBL1157144, “Novel 16-membered macrolides modified at C-12 and C-13 positions of midecamycin A1 and miokamycin. Part 1: Synthesis and evaluation of 12,13-carbamate and 12-arylalkylamino-13-hydroxy analogues” (2008).
≈ marks a conversion by molar mass, not a printed value.

Key:
Type in all cases: functional
Staphylococcus aureus [1] = experiment: Antibacterial activity against standard Staphylococcus aureus after 20 hrs by agar dilution method
In short: (§1)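 Agar dilution MIC. The inoculum came from a seed culture in Sensitivity test broth. A 5 µl portion of a cell suspension of about 10^6 CFU/ml was inoculated onto Sensitivity disk agar supplemented with 5% horse blood. Plates were incubated at 37 °C for 20 h, then MIC was read.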

Staphylococcus aureus [2] = experiment: Antibacterial activity against susceptible Staphylococcus aureus after 20 hrs by agar dilution method; in short: as §1
Staphylococcus aureus [3] = experiment: Antibacterial activity against ermA-constitutive resistant Staphylococcus aureus after 20 hrs by agar dilution method; in short: as §1
Staphylococcus aureus [4] = experiment: Antibacterial activity against ermB-inducible resistant Staphylococcus aureus after 20 hrs by agar dilution method; in short: as §1
Staphylococcus aureus [5] = experiment: Antibacterial activity against ermC-inducible resistant Staphylococcus aureus after 20 hrs by agar dilution method; in short: as §1
Streptococcus pneumoniae [6] = experiment: Antibacterial activity against susceptible Streptococcus pneumoniae after 20 hrs by agar dilution method
In short: (§2)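 MIC by agar dilution. Strains grown on blood agar plates for seed culture. About 5 µl of a suspension of roughly 10^6 CFU/ml spotted onto Sensitivity disk agar with 5% horse blood. Plates incubated at 37 °C for 20 h, then MIC read.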

Streptococcus pneumoniae [7] = experiment: Antibacterial activity against ermB-constitutive resistant Streptococcus pneumoniae after 20 hrs by agar dilution method
In short: (§3)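 Agar dilution MIC. Streptococcal strains were pre-cultured on blood agar plates. A 5 µl portion of a cell suspension of about 10^6 CFU/ml was inoculated onto Sensitivity disk agar supplemented with 5% horse blood. Plates were incubated at 37 °C for 20 h, then MIC was read.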

Streptococcus pneumoniae [8] = experiment: Antibacterial activity against ermB-inducible resistant Streptococcus pneumoniae after 20 hrs by agar dilution method; in short: as §3
Streptococcus pneumoniae [9] = experiment: Antibacterial activity against mefE efflux-resistant Streptococcus pneumoniae after 20 hrs by agar dilution method; in short: as §3
Streptococcus pyogenes [10] = experiment: Antibacterial activity against ermB-constitutive resistant Streptococcus pyogenes after 20 hrs by agar dilution method; in short: as §3
Streptococcus pyogenes [11] = experiment: Antibacterial activity against mefE efflux-resistant Streptococcus pyogenes after 20 hrs by agar dilution method; in short: as §3
Moraxella catarrhalis = experiment: Antibacterial activity against standard Moraxella catarrhalis after 20 hrs by agar dilution method; in short: as §2
Haemophilus influenzae [12] = experiment: Antibacterial activity against standard Haemophilus influenzae after 20 hrs by agar dilution method; in short: as §2
Haemophilus influenzae [13] = experiment: Antibacterial activity against susceptible Haemophilus influenzae after 20 hrs by agar dilution method; in short: as §2

SMILES	MIC (Staphylococcus aureus [1]) [µg/mL]	MIC (Staphylococcus aureus [2]) [µg/mL]	MIC (Staphylococcus aureus [3]) [µg/mL]	MIC (Staphylococcus aureus [4]) [µg/mL]	MIC (Staphylococcus aureus [5]) [µg/mL]	MIC (Streptococcus pneumoniae [6]) [µg/mL]	MIC (Streptococcus pneumoniae [7]) [µg/mL]	MIC (Streptococcus pneumoniae [8]) [µg/mL]	MIC (Streptococcus pneumoniae [9]) [µg/mL]	MIC (Streptococcus pyogenes [10]) [µg/mL]	MIC (Streptococcus pyogenes [11]) [µg/mL]	MIC (Moraxella catarrhalis) [µg/mL]	MIC (Haemophilus influenzae [12]) [µg/mL]	MIC (Haemophilus influenzae [13]) [µg/mL]
CCC(=O)O[C@@H]1CC(=O)O[C@H](C)C[C@H](O)[C@H](N(C)CCCc2ccncc2)/C=C/[C@H](OC(C)=O)[C@H](C)C[C@H](CC=O)[C@H](O[C@@H]2O[C@H](C)[C@@H](O[C@H]3C[C@@](C)(O)[C@@H](OC(=O)CC)[C@H](C)O3)[C@H](N(C)C)[C@H]2O)[C@H]1OC	0.2 (≈ 0.196 µM)	0.2 (≈ 0.196 µM)	> 100	0.2 (≈ 0.196 µM)	0.39 (≈ 0.382 µM)	0.05 (≈ 0.0489 µM)	> 100	> 100	0.1 (≈ 0.0978 µM)	> 100	0.1 (≈ 0.0978 µM)	0.78 (≈ 0.763 µM)	1.56 (≈ 1.53 µM)	12.5 (≈ 12.2 µM)
CCC(=O)O[C@@H]1CC(=O)O[C@H](C)C[C@H](O)[C@H](N(C)CCc2ccccc2)/C=C/[C@H](OC(C)=O)[C@H](C)C[C@H](CC=O)[C@H](O[C@@H]2O[C@H](C)[C@@H](O[C@H]3C[C@@](C)(O)[C@@H](OC(=O)CC)[C@H](C)O3)[C@H](N(C)C)[C@H]2O)[C@H]1OC	0.39 (≈ 0.387 µM)	0.39 (≈ 0.387 µM)	> 100	0.78 (≈ 0.774 µM)	0.39 (≈ 0.387 µM)	0.1 (≈ 0.0993 µM)	> 100	25 (≈ 24.8 µM)	0.1 (≈ 0.0993 µM)	> 100	0.2 (≈ 0.199 µM)	0.39 (≈ 0.387 µM)	1.56 (≈ 1.55 µM)	25 (≈ 24.8 µM)
CCC(=O)O[C@@H]1CC(=O)O[C@H](C)C[C@H](O)[C@H](N(C)CCCCCc2ccccc2)/C=C/[C@H](OC(C)=O)[C@H](C)C[C@H](CC=O)[C@H](O[C@@H]2O[C@H](C)[C@@H](O[C@H]3C[C@@](C)(O)[C@@H](OC(=O)CC)[C@H](C)O3)[C@H](N(C)C)[C@H]2O)[C@H]1OC	0.39 (≈ 0.372 µM)	0.39 (≈ 0.372 µM)	> 100	0.78 (≈ 0.743 µM)	0.39 (≈ 0.372 µM)	0.1 (≈ 0.0953 µM)	100 (≈ 95.3 µM)	12.5 (≈ 11.9 µM)	0.2 (≈ 0.191 µM)	25 (≈ 23.8 µM)	0.2 (≈ 0.191 µM)	0.39 (≈ 0.372 µM)	3.13 (≈ 2.98 µM)	25 (≈ 23.8 µM)
CCC(=O)O[C@@H]1CC(=O)O[C@H](C)C[C@@H]2OC(=O)N(CCCc3ccccc3)[C@@H]2/C=C/[C@H](OC(C)=O)[C@H](C)C[C@H](CC=O)[C@H](O[C@@H]2O[C@H](C)[C@@H](O[C@H]3C[C@@](C)(O)[C@@H](OC(=O)CC)[C@H](C)O3)[C@H](N(C)C)[C@H]2O)[C@H]1OC	0.78 (≈ 0.755 µM)	0.78 (≈ 0.755 µM)	> 100	1.56 (≈ 1.51 µM)	0.78 (≈ 0.755 µM)	0.2 (≈ 0.194 µM)	> 100	> 100	0.2 (≈ 0.194 µM)	> 100	0.2 (≈ 0.194 µM)	1.56 (≈ 1.51 µM)	6.25 (≈ 6.05 µM)	100 (≈ 96.8 µM)
CCC(=O)O[C@@H]1CC(=O)O[C@H](C)C[C@H](O)[C@H](N(C)CCCc2ccccc2)/C=C/[C@H](OC(C)=O)[C@H](C)C[C@H](CC=O)[C@H](O[C@@H]2O[C@H](C)[C@@H](O[C@H]3C[C@@](C)(O)[C@@H](OC(=O)CC)[C@H](C)O3)[C@H](N(C)C)[C@H]2O)[C@H]1OC	0.2 (≈ 0.196 µM)	0.2 (≈ 0.196 µM)	> 100	0.2 (≈ 0.196 µM)	0.2 (≈ 0.196 µM)	0.05 (≈ 0.049 µM)	> 100	12.5 (≈ 12.2 µM)	0.1 (≈ 0.0979 µM)	100 (≈ 97.9 µM)	0.1 (≈ 0.0979 µM)	0.39 (≈ 0.382 µM)	1.56 (≈ 1.53 µM)	25 (≈ 24.5 µM)
CCC(=O)O[C@@H]1CC(=O)O[C@H](C)C[C@@H]2OC(=O)N[C@@H]2/C=C/[C@H](OC(C)=O)[C@H](C)C[C@H](CC=O)[C@H](O[C@@H]2O[C@H](C)[C@@H](O[C@H]3C[C@@](C)(O)[C@@H](OC(=O)CC)[C@H](C)O3)[C@H](N(C)C)[C@H]2O)[C@H]1OC	0.39 (≈ 0.426 µM)	0.39 (≈ 0.426 µM)	> 100	0.39 (≈ 0.426 µM)	0.78 (≈ 0.852 µM)	0.2 (≈ 0.219 µM)	> 100	> 100	0.2 (≈ 0.219 µM)	> 100	0.2 (≈ 0.219 µM)	0.39 (≈ 0.426 µM)	0.78 (≈ 0.852 µM)	6.25 (≈ 6.83 µM)
